Screening results as filed in PubChem.
Sampled rows, rich in hits. Any-hit rate of the full collection: about 3.8%.
CHO parental Ca = counter-screen for OX1R antagonists: effect in parental CHO cells; parental CHO-K1, ATP-induced calcium, Fluo-8 fluorescence; inhibition, % at 5.6 µM; hit rate 0.63% among 330,000;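 active = inhibition above that plate's mean sample inhibition plus 3 SD, cut at about 26% in these data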
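Material – parental CHO cells · Reagent – ATP stimulus · Compound – single nominal dose of 5.6 µM per compound · Detection – Fluo-8 fluorescence · Read-out basis – percent inhibition of calcium signal · Controls – ATP-challenged DMSO wells low, unchallenged DMSO wells high · Repeats – no replicates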
OX1R antag-1 = human HCRTR1 antagonism; hit rate 0.43% among 330,000; inhibition, % at 5 µM; CHO/OX1R cells, Fluo-8 calcium fluorescence, orexin A; O43613; AID 434989;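 active = inhibition above its plate's threshold, mean inhibition of all tested compounds on the plate plus 3 SD, cut at about 37% in these data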
GPR7 antag = antagonists of human GPR7 (neuropeptides B/W receptor 1); AID 1861; hit rate 1.1% among 290,000; P48145; GPR7-expressing cells, fluorescence antagonist assay; inhibition, % at 4.4 µM; in the data active = inhibition above about 16%, passing the limit was not always enough;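 note: cells stimulated with the agonist NPW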
Target sequence (P48145 whole entry, looked up): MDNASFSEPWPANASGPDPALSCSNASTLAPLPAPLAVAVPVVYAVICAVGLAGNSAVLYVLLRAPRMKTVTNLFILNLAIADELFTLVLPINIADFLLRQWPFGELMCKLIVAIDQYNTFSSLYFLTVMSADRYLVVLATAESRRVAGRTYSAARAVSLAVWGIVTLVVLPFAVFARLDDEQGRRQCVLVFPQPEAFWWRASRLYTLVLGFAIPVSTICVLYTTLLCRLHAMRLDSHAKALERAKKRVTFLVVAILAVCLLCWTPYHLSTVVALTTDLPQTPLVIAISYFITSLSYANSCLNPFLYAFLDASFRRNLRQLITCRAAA
MPTP block = blocks calcium-induced mitochondrial swelling. isolated mouse mitochondria, Ca2+ swelling absorbance, 30 min. inhibition, % at 10 µM. hit rate 1.4% among 360,000. AID 602449;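 active = inhibition of 50% or more, scaled per plate between neutral and stimulator controls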
OX1R antag-2 = OX1R (human) antagonism; O43613; OX1R-expressing cells, FRET antagonist read-out; inhibition, % at 6.6 µM; hit rate 1.8% among 330,000; in the data active = inhibition mostly above about 38%, no sharp cut-off; inactive = mostly below about 40%
Rh123 counter = mitochondrial membrane potential, counter-screen | shares compounds with MPTP block | isolated mitochondria, Rhodamine 123 fluorescence | inhibition, % at 10 µM | hit rate 78% among 5,000; in the data active = inhibition above about 22%
MPTP swell DR = MPTP inhibition, dose response swelling confirmation. shares compounds with MPTP block. isolated mitochondria swelling, absorbance. IC50, µM. hit rate 58% among 780. AID 651561; in the data active = IC50 below about 20 µM
MPTP counter DR = counter-screen for mitochondrial permeability transition pore inhibitors, dose response | shares compounds with MPTP block | isolated mitochondria counterscreen, fluorescence read-out | IC50, µM | hit rate 49% among 780 | AID 651564; in the data active = IC50 below about 80 µM
A number is an active result; . = inactive; / = no result given; ! = not active in a repeat.

SMILES | CHO parental Ca | OX1R antag-1 | GPR7 antag | MPTP block | OX1R antag-2 | Rh123 counter | others
COC(=O)c1ccccc1OCCCOc1ccc(C=O)cc1OC | . | . | . | 58 | . | . | MPTP swell DR=11;MPTP counter DR=.
O=c1c2cc(NC(=S)N3CCCCCC3)ccc2nc2n1CCCCC2 | . | . | . | . | . | /
COc1ccc(/C=C/C(=O)c2cc(Br)ccc2O)cc1OC | . | . | . | . | . | /
O=S(=O)(NCCSc1nnnn1-c1ccccc1)c1cccs1 | . | . | . | . | . | /
COc1cc(NC(=S)Nc2ccc(OC(F)F)cc2)cc(OC)c1 | . | . | . | 80.0 | . | 75.6
CCOc1ccc2nc(SCC(=O)Nc3ccc4c(c3)OCO4)sc2c1 | . | . | . | 75 | . | 69
O=C(C(=O)c1cc(Br)ccc1O)c1cc(Br)ccc1O | / | / | / | 94.8 | / | 97.0
COc1ccc(C(=O)COC(=O)c2ccco2)cc1 | . | . | . | . | . | /
O=C(NNC1=C(C(=O)C(F)(F)F)CCC1)c1ccc(Br)cc1 | . | . | . | 93 | . | 75
CCc1ccccc1NC(=O)c1cc(-c2cccc(O)c2)on1 | . | . | . | 102 | . | . | MPTP swell DR=2.1;MPTP counter DR=.
COc1ccc(OCc2nn3c(Cn4cnc5ccccc54)nnc3s2)cc1 | . | . | . | . | . | /
O=C(NNC1CC(=O)N(c2ccc(Br)cc2)C1=O)c1cccnc1 (configuration not stated) | . | . | . | . | . | /
Cc1occc1C(=O)Nc1cccc(C(F)(F)F)c1 | . | . | . | . | . | /
CC(C)(C)Nc1nc2nonc2nc1NC(C)(C)C | . | . | . | 93.2 | . | 99.1
CCN(CC)CC(O)COc1ccccc1C(=O)CCc1ccccc1 (configuration not stated) | . | . | . | . | . | /
CCOC(=S)SCC(=O)Nc1ncc(C)s1 | . | . | . | . | . | /
CCc1ccccc1NC(=S)NCCSc1ccc(Cl)cc1 | . | . | . | 94 | . | 94
Fc1cc(F)cc(NC(=S)Nc2ccccc2N2CCOCC2)c1 | . | . | . | 94.3 | . | 101.7
O=C(NC(NC(=S)Nc1c(Cl)cccc1Cl)C(Cl)(Cl)Cl)c1cccc([N+](=O)[O-])c1 (configuration not stated) | . | . | . | 73 | . | 54
O=C(Nc1cccc(Cl)c1)C1C2CCC3C(CCC21)C3(Cl)Cl (configuration not stated) | . | . | 41.5 | 98.7 | . | 95.6
COc1ccccc1CNc1nc(NC(C)C)nc2cc(-c3ccccc3)sc12 | / | / | / | 75.0 | / | 100.9
Cc1ccccc1NC(=S)NCCSc1ccc(Cl)cc1 | . | . | . | 92 | . | 86
CC(CN1CCOCC1)OC(=O)COc1ccc(F)cc1 (configuration not stated) | . | . | . | . | . | /
Cc1ccc(C)c(NC(=O)C(Sc2nc3ccc(C)cc3[nH]2)c2ccccc2)c1 (configuration not stated) | . | . | . | 84 | . | 92
O=[N+]([O-])c1cc(-n2cnnn2)ccc1N1CCC(Cc2ccccc2)CC1 | . | . | . | 75 | . | 57
SMILES | CHO parental Ca | OX1R antag-1 | GPR7 antag | MPTP block | OX1R antag-2 | Rh123 counter | others
CNC(=S)Nc1ccc(C23CC4CC(CC(C4)C2)C3)cc1 | . | . | . | 52.3 | . | 65.6
COCCNC(=O)CN1CCN(S(=O)(=O)c2ccc3c(c2)CCCC3)CC1 | . | . | / | . | . | /
CN(C)c1ccc(C=c2c3ccccc3n3c2c2c([n+]3C)CCCC2)cc1 | / | / | / | 64.8 | / | 76.4
COC(=O)c1sc2nc(-c3ccccc3)nc(N3CCN(C)CC3)c2c1C | / | / | . | 75.8 | / | . | MPTP swell DR=9.8;MPTP counter DR=.
CC1Cc2ccccc2N1C(=S)NC(=O)c1ccco1 (configuration not stated) | . | . | . | . | . | /
CCCC(=O)Nc1cccc(C(=O)Nc2ccccc2OCC)c1 | . | . | . | / | . | /
Cc1ccc(C)c(S(=O)(=O)NNC(=O)c2sc(NS(=O)(=O)c3ccccc3)nc2C)c1 | . | . | . | . | . | /
COCCCN1C(=O)C(CC(=O)NC2CCCC2)CC(C(=O)N(C(C)C)C(C)C)=C1C (configuration not stated) | / | / | / | . | / | /
CCOC(=O)/C(C#N)=N/Nc1ccc(S(=O)(=O)N2CCc3ccccc32)cc1 | . | . | . | 89 | . | 89
Cc1ccc2nc(NC(=O)CSc3nncc(=O)n3N)sc2c1 | . | . | . | . | . | /
CCCN1CCN(C(=O)Nc2cccc(C(F)(F)F)c2)CC1 | . | . | . | 72 | . | 92
O=C(CSc1nc(Nc2ccccc2)nc(N2CCOCC2)n1)Nc1ccc([N+](=O)[O-])cc1 | . | . | . | 74.2 | . | 69.6
Cc1cccc(/C=N/c2sc3c(c2C(=O)OC(C)(C)C)CCN(C)C3)c1O | . | . | . | 56.4 | . | . | MPTP swell DR=8.87;MPTP counter DR=67.1
Cc1ccc(-c2nn(C)c(=O)c3ccccc23)cc1CNC(=O)NC1CCCCC1 | . | . | . | . | . | /
C=CCc1cc(Cl)ccc1OC(=O)Nc1cccc(Cl)c1 | . | . | . | 93.2 | . | 96.9
CCCc1nc(SC2CCCC2)c2c(=O)n(C)c(=O)n(C)c2n1 | . | . | / | 71.8 | . | . | MPTP swell DR=.;MPTP counter DR=70.1
C=CCn1c(-c2ccc(S(=O)(=O)N3CCOCC3)cc2)csc1=Nc1ccccc1 | 39 | . | . | 58 | . | 100
NC(=O)c1nnn(Cc2cc(Cl)c(C(=O)c3ccc(Cl)cc3)c(Cl)c2)c1N | / | / | / | 73.1 | / | 90.9
CCc1ccc([C@H]2[C@@H]3C(=O)C[C@@H]4C(=O)NC(=O)[C@@H]4[C@@H]3CN2S(=O)(=O)c2ccc(C)cc2)cc1 | / | / | / | . | / | /
COc1ccccc1Cn1c(C)nc2ccccc21 | . | . | . | . | . | /
Clc1cc(Br)ccc1OCCOCCN1CCCC1 | . | . | . | . | . | /
Cc1ccc(-n2cc(C(=O)c3cc(Cl)ccc3O)cc(C#N)c2=O)cc1 | . | . | . | 93 | . | 84
CC(=O)N1[C@H](C)C=C[C@]1(Cc1ccccc1)C(=O)O | . | . | . | . | . | /
Cc1nc2ccccc2c2c1CC(C(C)(Cl)Br)O2 (configuration not stated) | 51 | . | . | 60 | . | 84
N#Cc1c(Cl)cccc1Oc1ccc(S(=O)(=O)Nc2ccccc2)cc1 | . | . | . | . | . | /
CC(=O)c1c(C)[nH]c(C(=O)OCc2ccc(F)cc2Cl)c1C | . | . | . | 78 | . | 69
COc1ccc(C)cc1Nc1n[n+](-c2ccccc2)c(-c2cc(OC)c(OC)cc2Br)s1 | . | . | . | . | . | /
Cc1ccc(S(=O)(=O)/N=C(/Nc2ccc([N+](=O)[O-])cc2[N+](=O)[O-])c2ccccc2)cc1 | . | . | / | 86.5 | 52.0 | 92.1
COc1ccc(NC(=S)NNC(=S)Nc2cccc(C(F)(F)F)c2)cc1 | . | . | . | 69 | . | 72
